Calls of active or inactive are those of the source. The calls are words filed in the database; no cut-off is given here.
What was measured:
[1] = organism: Xenopus laevis; assay: Inhibition of actin polymerization in N-WASP VCA-stimulated Xenopus laevis egg extract at 10 uM after 1.5 mins by fluorescence assay
Outline: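 Xenopus laevis egg extract added at 4 °C to vehicle or compound, followed by VCA polypeptide. Pyrene-actin polymerization then followed by fluorescence in a cuvette at 21 °C.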

[2] = biological target: Cdc42 protein (Xenopus laevis) (UniProt Q9DDV6); assay: Inhibition of PIP2 liposome-stimulated Cdc42 activation in Xenopus laevis egg extract assessed as inhibition of association of Cdc42(GTPgammaS) with GST-PBD at 50 uM by Western blot analysis
Outline: (§1)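 Xenopus egg extract (8 mg/ml) with 0.2 mM ATP and 10 µM latrunculin B at 4 °C, moved to 25 °C; compound or vehicle 5 min, then 20 µM GTPγS and 20 µM PIP2 liposomes (48:48:4) 10 min, then 2.5 µM GST-PBD 10 min. Lysis buffer plus glutathione-Sepharose, 45 min at 4 °C; bound Cdc42 by western blot.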

[3] = test system: BSC-1; assay: Inhibition of VSVG-EGFP anterograde transport from endoplasmic reticulum to golgi complex of african green monkey BSC1 cells at 12.5 uM after 3 hrs by epifluorescence microscopy; assay type: functional, cell-based; details: Chlorocebus aethiops
Outline: (§2)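 BS-C-1 monkey kidney cells expressing temperature-sensitive VSVG-EGFP, held at 40 °C to trap cargo in the ER, then shifted to 32 °C in 100 µg ml-1 cycloheximide. Compound or vehicle (1% DMSO) present during transport. Cells fixed 3 h after release and imaged by wide-field fluorescence. Surface versus perinuclear (beta-COP-costained Golgi) cargo scored. IC50 from dose-response curves, s.e.m. (n = 4).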

[4] = biological target: T1, Cell division control protein 42 homolog (Homo sapiens, UniProt P60953); assay: Inhibition of nucleotide exchange activity of PIP2-stimulated Cdc42 at 25 uM by liquid scintillation counting
Target sequence in this assay (P60953 whole entry, looked up): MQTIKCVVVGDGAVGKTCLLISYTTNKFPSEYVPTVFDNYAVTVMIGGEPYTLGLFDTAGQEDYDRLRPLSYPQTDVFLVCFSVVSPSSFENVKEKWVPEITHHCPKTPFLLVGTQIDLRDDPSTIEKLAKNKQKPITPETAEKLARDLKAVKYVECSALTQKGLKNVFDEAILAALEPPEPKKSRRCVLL

[5] = biological target: Cdc42 protein (Xenopus laevis) (UniProt Q9DDV6); assay: Inhibition of CDC42-mediated actin polymerization in PIP2-stimulated Xenopus laevis egg extract at 0.1 to 100 uM by fluorescence assay
[6] = biological target: T1, Cell division control protein 42 homolog; assay: Effect on nucleotide binding activity of PIP2-stimulated Cdc42 at 25 uM by liquid scintillation counting
Target sequence in this assay (P60953 whole entry, looked up): as above

[7] = biological target: T1, Cell division control protein 42 homolog; assay: Effect on GEF interaction with PIP2-stimulated Cdc42 at 25 uM by liquid scintillation counting
Target sequence in this assay (P60953 whole entry, looked up): as above

[8] = test system: Lipid bilayer; assay: Binding affinity to phosphatidylinositol 4,5-bisphosphate liposome assessed as dynamin2-stimulated GTP hydrolysis at 250 uM by scintillation counting
Outline: (§3)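 Truncated His-tagged human dynamin 2 (proline-rich domain, aa 736–866, deleted), expressed in BL21, mixed with PIP2 liposomes (65:32:3 PC:PI:PIP2, 0.1-µm extruded) and compound in 1% DMSO vehicle. 20 µM [γ-32P]GTP added in Tris pH 7.5/150 mM NaCl/2.5 mM MgCl2/DTT, 25 °C. After 20 min, charcoal-quenched aliquot centrifuged and released 32P-phosphate scintillation counted; s.e.m., n = 3.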

[9] = biological target: T1, Cell division control protein 42 homolog; assay: Effect on Cdc42-mediated cellular response in human U373MG cells assessed as reorientation of golgi complex 15 uM after 6 hrs by epifluorescence assay; assay type: cell-based; details: U-373MG ATCC
Outline: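 Confluent U373MG human astrocytoma monolayer preincubated 1 h with 15 µM compound or vehicle, then scratched. At 0 and 6 h fixed, stained with Hoechst and anti-giantin; cells at wound edge with Golgi in the forward 120° sector facing scratch scored polarized. Epifluorescence; s.e.m., n = 3, >100 cells per condition.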
Target sequence in this assay (P60953 whole entry, looked up): as above

[10] = test system: Lipid bilayer; assay: Binding affinity to phosphatidylinositol 4,5-bisphosphate liposome at 50 uM by electron microscopy
Outline: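 PIP2 liposomes (100 µM) incubated with compound or 1% DMSO, with 1% Triton X-100 as comparator. Samples in reaction buffer adsorbed on glow-discharged carbon grids, negatively stained with 1.2% uranyl acetate and imaged by EM at 80 kV.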

[11] = biological target: T1, Cell division control protein 42 homolog; assay: Inhibition of GEF-independent nucleotide exchange activity of nonprenylated Cdc42 at 100 uM after 10 mins in presence of 4 mM EDTA
Target sequence in this assay (P60953 whole entry, looked up): as above

[12] = biological target: Cell division control protein 42 homolog (Rattus norvegicus) (UniProt Q8CFN2); assay: Inhibition of Cdc42 binding to rat liver golgi membrane at 10 to 150 uM by Western blot analysis
Outline: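 Bovine brain cytosol incubated with compound or 1% DMSO, then 20 µM GTPγS and 0.2 mg/ml rat liver Golgi membranes added. Membrane-bound Cdc42 and β-COP analyzed by western blot.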

[13] = test system: BSC-1; assay: Effect on perinuclear localization of trans-Golgi network in african green monkey BSC1 cells at 12.5 uM after 2.5 hrs by epifluorescence microscopy; assay type: functional, cell-based; details: Chlorocebus aethiops
[14] = test system: BSC-1; assay: Effect on transferrin endocytosis in african green monkey BSC1 cells at 12.5 uM after 2.5 hrs by epifluorescence microscopy; assay type: functional, cell-based; details: Chlorocebus aethiops
[15] = biological target: T1, Cell division control protein 42 homolog; assay: Inhibition of GEF-independent nucleotide exchange activity of prenylated Cdc42 assessed as protein dissociation from […] complex at 100 uM after 3 mins in presence of 4 mM Mg2+ chelator EDTA
Target sequence in this assay (P60953 whole entry, looked up): as above

[16] = biological target: Cdc42 protein (Xenopus laevis) (UniProt Q9DDV6); assay: Effect on GST-PBD binding to recombinant nonprenylated Cdc42 in PIP2 liposome-stimulated Xenopus laevis egg extract at 50 uM by Western blot analysis
Outline: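 Xenopus egg extract treated 5 min with compound or vehicle, then 20 nM recombinant nonprenylated Cdc42 (GTPγS or GDP) 10 min, then GST-PBD 10 min. Pulled down on glutathione-Sepharose and Cdc42 detected by western blot; GST-PBD stained with Ponceau S as loading control.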

[17] = biological target: Cdc42 protein (Xenopus laevis) (UniProt Q9DDV6); assay: Inhibition of PIP2 liposome-stimulated Cdc42 activation in Xenopus laevis egg extract assessed as inhibition of association of Cdc42(GTPgammaS) with GST-PBD at 1 to 25 uM by Western blot analysis; outline: as §1
[18] = test system: BSC-1; assay: Inhibition of VSVG-EGFP anterograde transport from endoplasmic reticulum to plasma membrane of african green monkey BSC1 cells after 3 hrs by epifluorescence microscopy; assay type: functional, cell-based; details: Chlorocebus aethiops, BSC-1, 3 h; outline: as §2
[19] = test system: MDCK; assay: Decrease in NCAM-GFP transport from golgi complex of MDCK cells at 10 uM after 20 mins by fluorescence assay; assay type: functional, cell-based; details: Canis lupus familiaris
Outline: (§4)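 Nonpolarized MDCK cells expressing NCAM-GFP or p75-GFP in 0.5% BSA; cargo held in Golgi at 20 °C for 30–60 min, then compound or vehicle for 20 min before shift to 32 °C. Perinuclear GFP normalized to total cell fluorescence, expressed as % of t = 0 Golgi signal; s.d., n = 2, 20 cells per condition.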

[20] = biological target: T1, Cell division control protein 42 homolog; assay: Inhibition of GEF-independent nucleotide exchange activity of prenylated Cdc42 after 3 mins in presence of 4 mM Mg2+ chelator EDTA
Outline: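 GDP/[35S]GTPγS exchange by 0.5 µM prenylated Cdc42-RhoGDI1 complex with 1 µM RhoGDI1 and 100 µM PIP2 liposomes, 4 mM EDTA replacing GEF, in Tris pH 7.5 reaction buffer at 25 °C. Started with 10 µM [35S]GTPγS; reactions sampled at 3 min, filtered on nitrocellulose and scintillation counted; s.e.m., n = 3.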
Target sequence in this assay (P60953 whole entry): as the sequence (P60953 whole entry, looked up) above

[21] = biological target: Cdc42 protein (Xenopus laevis) (UniProt Q9DDV6); assay: Inhibition of GST-PBD binding to Cdc42 in Xenopus laevis egg extract assessed as Cdc42(GTPgammasS) activation at 50 uM treated before addition of GST-PBD by Western blot analysis
[22] = test system: BSC-1; assay: Effect on transferrin translocation from golgi complex to endoplasmic reticulum of african green monkey BSC1 cells at 12.5 uM after 2.5 hrs by epifluorescence microscopy; assay type: functional, cell-based; details: Chlorocebus aethiops
[23] = biological target: Cdc42 protein (Xenopus laevis, UniProt Q9DDV6); assay: Inhibition of CDC42-mediated actin polymerization in PIP2-stimulated Xenopus laevis egg extract after 6 mins by fluorescence assay
[24] = test system: Lipid bilayer; assay: Binding affinity to phosphatidylinositol 4,5-bisphosphate liposome assessed as dynamin2-stimulated GTP hydrolysis at 25 uM by scintillation counting; outline: as §3
[25] = biological target: T1, Cell division control protein 42 homolog; assay: Inhibition of Cdc42 binding to PIP2 liposomes at 100 uM after 10 mins
Outline: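 Pure 0.5 µM prenylated Cdc42-RhoGDI1 complex, 1 µM RhoGDI1, 1 mM PIP2 liposomes, 100 µM compound or 2% DMSO in reaction buffer, 25 °C. After 10 min, spun 10 min at 200,000g; pellet dot-blotted with anti-Cdc42, quantified and normalized to vehicle; s.e.m., n = 4.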

[26] = biological target: Cdc42 protein (Xenopus laevis) (UniProt Q9DDV6); assay: Inhibition of GST-PBD binding to Cdc42 in Xenopus laevis egg extract assessed as Cdc42(GTPgammasS) activation at 50 uM treated after addition of GST-PBD by Western blot analysis
[27] = test system: MDCK; assay: Increase in p75-GFP transport from golgi complex of MDCK cells at 10 uM after 20 mins by fluorescence assay; assay type: functional, cell-based; details: Canis lupus familiaris; outline: as §4
[28] = organism: Xenopus laevis; assay: Inhibition of actin polymerization in N-WASP VCA-stimulated Xenopus laevis egg extract at 20 uM after 1.5 mins by fluorescence assay

Cdc42 protein (Xenopus laevis), sequence (Q9DDV6 as listed by the source): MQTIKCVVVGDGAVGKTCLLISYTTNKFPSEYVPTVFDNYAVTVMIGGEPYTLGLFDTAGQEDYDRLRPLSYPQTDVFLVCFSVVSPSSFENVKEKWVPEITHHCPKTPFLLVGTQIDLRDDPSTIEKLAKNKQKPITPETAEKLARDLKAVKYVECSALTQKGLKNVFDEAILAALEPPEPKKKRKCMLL
Cdc42 protein, sequence (Q9DDV6 whole entry): as the sequence (Q9DDV6 as listed by the source) above
Cell division control protein 42 homolog (Rattus norvegicus), sequence (Q8CFN2 whole entry, looked up): as the sequence (P60953 whole entry, looked up) above

SMILES	inhibition [3]	inhibition [4]	Activity [5]	Activity [6]	Activity [7]	inhibition [15]	IC50 [18] [µM]	IC50 [20] [µM]	IC50 [23] [µM]	also measured
C/C1=C/C(=O)O[C@@H]2C[C@@H](CC[C@H](C)/C=C\CC1)O[C@@](O)([C@@H]1CSC(=O)N1)C2	–	–	–	–	–	–	–	–	–	inhibition [1]: Active
COc1ccc(CS[C@@H]2C/C(=N/OCc3ccccc3)C[C@H]3Oc4c(Br)c(OCC5CC5)cc5c4[C@]32C[C@@H](CO)N(C(C)=O)C5)cc1	inactive	inactive	inactive	inactive	inactive	–	–	–	–	inhibition [2]: inactive
NC[C@@H]1O[C@H](O[C@H]2[C@@H](O)[C@H](O[C@@H]3[C@@H](O)[C@H](N)C[C@H](N)[C@H]3O[C@H]3O[C@H](CN)[C@@H](O)[C@H](O)[C@H]3N)O[C@@H]2CO)[C@H](N)[C@@H](O)[C@@H]1O	–	–	–	–	–	–	–	–	–	Activity [8]: Active
COc1ccc(CS[C@@H]2C/C(=N/OCc3ccccc3)C[C@H]3Oc4c(Br)c(OCC5CC5)cc5c4[C@]32C[C@@H](CO)NC5)cc1 [SECRAMINE A]	inactive	Active	Active	inactive	inactive	inactive	12	9	1	Activity [9]: 45%; Activity [10]: inactive; inhibition [11]: inactive; inhibition [12]: Active; Activity [13]: inactive; Activity [14]: inactive; Activity [16]: inactive; inhibition [17]: Active; inhibition [19]: Active; inhibition [21]: Active; Activity [22]: inactive; Activity [24]: inactive; inhibition [25]: Active; inhibition [26]: inactive; inhibition [27]: Active; inhibition [28]: inactive
CO/N=C1\C[C@H]2Oc3c(Br)c(OCC4CC4)cc4c3[C@@]2(C[C@@H](CO)NC4)[C@H](SCc2ccc(OC)cc2)C1 [SECRAMINE B]	inactive	Active	Active	inactive	inactive	inactive	12	7	3	–
